In series [1] the test system is MDA-MB-231. The experiment in a line: Cell cycle arrest in human […] cells assessed as accumulation at G2 phase at 7.5 uM by propidium iodide staining by FACS analysis (reference value: 22.74%). The format is functional. (In general: Flow cytometry measures light scatter and fluorescence of single cells or particles in a stream.)
Series [2] has as its system MDA-MB-231. Nature of the series: Cell cycle arrest in human […] cells assessed as accumulation at S phase at 2.5 uM by propidium iodide staining by FACS analysis (reference value: 13.72%). In kind it is functional.
For series [3], the system named is MDA-MB-231. Nature of the series: Cell cycle arrest in human […] cells assessed as accumulation at subG1 phase at 5 uM by propidium iodide staining by FACS analysis (reference value: 0.3%). The format is functional.
In another series the test system is HEK293. The experiment in a line: Antiproliferative activity against HEK293 cells after 24 hrs by MTT assay. In kind it is functional, cell-based. The settings on record: Homo sapiens, HEK293, 24 h. Put shortly: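 MTT viability: cells seeded at 1×10^4 per well in DMEM with 10% FBS, left to adhere overnight, then serum-starved 4 h. Compounds were given at a range of doses, with 0.1% DMSO vehicle as control. EC50 was taken from dose-response curves spanning 100nM-50µM. Data are mean ± SEM from at least three independent experiments.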
(In general: Formazan colour is commonly taken as a measure of viable cells.)

Series [4] in a line: Safety index, ratio of IC50 for human MCF10A cells to EC50 for human ER-positive MDA-MB-231 cells. To be noted: MCF10A cells versus.
Series [5] has as its system MCF7. The experiment in a line: Antiproliferative activity against human ER-negative MCF7 cells after 24 hrs by MTT assay. In kind it is functional, cell-based. To be noted: mcf7.
Series [6] in a line: Safety index, ratio of IC50 for human MCF10A cells to EC50 for human HCT116 cells. In kind it is toxicity, cell-based, MCF-10A. To be noted: MCF10A cells versus HCT116 cells, read-out: Ratio IC50/EC50. The gist of the method: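 Safety index is the IC50 in the normal cells divided by the EC50 in the cancer cells. Both values come from MTT assays: cells in DMEM with 10% FBS, serum-starved 4 h, then exposed to compound across a 100nM-50µM dose range with 0.1% DMSO as vehicle control.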

Series [7] has as its system MDA-MB-231. The experiment in a line: Cell cycle arrest in human […] cells assessed as accumulation at subG1 phase at 2.5 uM by propidium iodide staining by FACS analysis (reference value: 0.3%). In kind it is functional.
Series [8] has as its target Signal transducer and activator of transcription 3 (Homo sapiens) (UniProt P40763). Nature of the series: Inhibition of EGF-induced STAT3 phosphorylation in human MDA-MB-231 cells at 1 uM by ELISA. In kind it is cell-based. On the technique in general: An ELISA detects its analyte on a solid surface through an enzyme-linked reagent.
Series [9] relates to MDA-MB-231. The experiment in a line: Induction of apoptosis in human […] cells assessed as caspase 9 activation at 2.5 to 7.5 uM by Caspase-Glo assay. In kind it is functional, cell-based. Put shortly: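 Caspase-8, -9 and -3 activities measured with Caspase-Glo 8, 9 and 3 kits; mean ± SEM from three independent experiments.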
Series [10] has as its system Mast/stem cell growth factor receptor Kit (Homo sapiens), P10721 [D816G]. The experiment in a line: Inhibition of cKit D816G mutant (unknown origin) at 10 uM. Put shortly:
(§1)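 Cell-free kinase profiling was run as a standard 33P-ATP-based in vitro kinase assay.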

The target in series [11] is Plasminogen activator inhibitor 1 (Homo sapiens) (UniProt P05121). The experiment in a line: Inhibition of EGF-induced […] PAI-1 in human MDA-MB-231 cells at 1 uM by ELISA. In kind it is cell-based. Put shortly:
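MDA-MB-231 cells treated at 1µM for 24 h with or without EGF. PAI-1 in conditioned medium measured by ELISA.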

For series [12], the target named is Signal transducer and activator of transcription 3 (Homo sapiens) (UniProt P40763). Nature of the series: Inhibition of basal level STAT3 phosphorylation in human MCF7 cells at 1 uM by ELISA. In kind it is cell-based.
Signal transducer and activator of transcription 3 (Homo sapiens), sequence (P40763 whole entry): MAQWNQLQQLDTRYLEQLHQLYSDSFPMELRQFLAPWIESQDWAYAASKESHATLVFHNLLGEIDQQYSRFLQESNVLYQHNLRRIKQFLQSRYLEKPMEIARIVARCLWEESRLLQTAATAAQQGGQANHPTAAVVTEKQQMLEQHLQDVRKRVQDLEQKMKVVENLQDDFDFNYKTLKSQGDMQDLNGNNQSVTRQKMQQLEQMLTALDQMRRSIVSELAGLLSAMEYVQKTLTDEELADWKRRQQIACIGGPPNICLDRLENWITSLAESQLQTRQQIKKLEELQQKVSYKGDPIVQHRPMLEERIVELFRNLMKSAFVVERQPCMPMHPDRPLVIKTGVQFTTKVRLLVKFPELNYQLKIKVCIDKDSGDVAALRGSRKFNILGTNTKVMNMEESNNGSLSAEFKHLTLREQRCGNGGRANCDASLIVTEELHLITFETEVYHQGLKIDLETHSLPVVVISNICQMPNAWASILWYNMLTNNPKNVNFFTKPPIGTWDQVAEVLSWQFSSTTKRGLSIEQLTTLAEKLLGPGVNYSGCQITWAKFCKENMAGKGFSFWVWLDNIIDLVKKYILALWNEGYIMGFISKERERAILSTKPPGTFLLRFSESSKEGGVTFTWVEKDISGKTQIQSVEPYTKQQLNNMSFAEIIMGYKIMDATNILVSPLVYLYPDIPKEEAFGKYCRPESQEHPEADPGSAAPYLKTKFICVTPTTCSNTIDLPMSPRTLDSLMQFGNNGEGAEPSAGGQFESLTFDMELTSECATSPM
Series [13] addresses Epidermal growth factor receptor (Homo sapiens) (UniProt P00533). The experiment in a line: Inhibition of EGFR phosphorylation at Tyr790 (unknown origin) at 10 uM.
Series [14] concerns MCF7. Nature of the series: Induction of apoptosis in human […] cells assessed as caspase 3 activation at 2.5 to 7.5 uM by Caspase-Glo assay. In kind it is functional, cell-based. The gist of the method:
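Caspase-3 activity by Caspase-Glo 3 luminescent kit.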

For series [15], the system named is MCF7. The experiment in a line: Induction of apoptosis in human MCF7 cells xenografted in NIH-3 mouse assessed as increase in Bax to Bcl2 ratio in tumor at 16 mg/kg, po for 25 days by qPCR. The format is functional, organism-based. Also on record: dose 16 mg/kg.
Series [16] addresses Phosphodiesterase 6 (Homo sapiens) (UniProt Q13956+P18545+P35913+O43924+P16499+P51160). The experiment in a line: Inhibition of PDE6AB (unknown origin) activity at 1 to 10 uM. In kind it is protein assay. The gist of the method: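 PDE6AB activity was measured by radiometric assay, a modification of the Thompson and Appleman two-step method. Sildenafil 1µM served as reference standard.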

Series [17] concerns MDA-MB-231. The experiment in a line: Inhibition of mammosphere formation in human MDA-MB-231 cells at 5 to 20 uM after 8 days. In kind it is functional, cell-based. The gist of the method:
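Single cells were plated in ultralow-attachment plates at 100,000 viable cells/ml for primary culture and 5,000 cells/ml for passages. Spheres formed over 7–10 days in serum-free MEBM containing compound, with salinomycin as comparator. Primary spheres were trypsin-dissociated for serial passage. Sphere number was counted manually and verified by two independent observers blinded to treatment.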

Series [18] concerns MDA-MB-231. The experiment in a line: Induction of apoptosis in human […] cells assessed as loss of mitochondrial membrane potential at 5 uM after 24 hrs by JC-1 staining based flow cytometry. In kind it is functional, cell-based. Put shortly:
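Cells treated at 5μM for 24 h, trypsinized, stained with JC-1 (1μg/ml) for 15 min at 37°C, washed in PBS and analysed by flow cytometry in FL1 and FL2 channels.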

Series [19] has as its target Receptor-type tyrosine-protein kinase FLT3 (Homo sapiens) (UniProt P36888). Nature of the series: Inhibition of Flt3 (unknown origin) at 10 uM.
Series [20] concerns the target RAF proto-oncogene serine/threonine-protein kinase (Homo sapiens) (UniProt P04049). The experiment in a line: Inhibition of c-RAF (unknown origin) at 10 uM. Put shortly:
as §1

Series [21] has as its target Dual 3',5'-cyclic-AMP and -GMP phosphodiesterase 11A (Homo sapiens) (UniProt Q9HCR9). Nature of the series: Inhibition of PDE11A1 (unknown origin) activity at 1 to 10 uM. The gist of the method: (§2)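 Recombinant PDE isoform activity was read by fluorescence polarization. A binding reagent complexes with the nucleotide monophosphate that the phosphodiesterase generates from cAMP/cGMP, and this raises the polarization of the labelled substrate. Reference standards were PDE1A3 10µM IBMX, PDE2A3 1nM BAY 60-7550, PDE3CAT 1µM cilostazol, PDE4CAT rolipram, PDE5CAT 0.1µM sildenafil, PDE7A […], PDE8A1 10µM BRL-50481, PDE9A1 1µM SB 36216 and PDE11A1 dipyridamole.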

Series [22] concerns MDA-MB-231. Nature of the series: Inhibition of ALDH1 in human MDA-MB-231 cells at 5 to 20 uM after 8 days by FACS analysis. The format is functional, cell-based. Put shortly:
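ALDH1-positive MDA-MB-231 cells identified with Aldefluor reagent and quantified by flow cytometry.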

Series [23] deals with High affinity cGMP-specific 3',5'-cyclic phosphodiesterase 9A (Homo sapiens) (UniProt O76083). The experiment in a line: Inhibition of PDE9A1 (unknown origin) activity at 1 to 10 uM. The gist of the method:
as §2

Another series has as its system DLD-1. The experiment in a line: Antitumor activity against human DLD1 cells assessed as reduction in CD133 positive in colon cancer stem cells after 24 hrs by flow cytometry. The format is functional, cell-based.
The target in series [24] is RAC-alpha serine/threonine-protein kinase (Homo sapiens) (UniProt P31749). The experiment in a line: Inhibition of basal level AKT phosphorylation in human MCF7 cells at 1 uM by ELISA. The format is cell-based.

This is an account of results in ChEMBL document CHEMBL3352791, “Thioaryl naphthylmethanone oxime ether analogs as novel anticancer agents” (J Med Chem, 2014).

The structures appear in SMILES notation. pEC50, pIC50: −log10 of the molar value. Activity calls are given as the source filed them. The calls are words filed in the database; no cut-off is given here.

Receptor-type tyrosine-protein kinase FLT3 (Homo sapiens), sequence (P36888 whole entry): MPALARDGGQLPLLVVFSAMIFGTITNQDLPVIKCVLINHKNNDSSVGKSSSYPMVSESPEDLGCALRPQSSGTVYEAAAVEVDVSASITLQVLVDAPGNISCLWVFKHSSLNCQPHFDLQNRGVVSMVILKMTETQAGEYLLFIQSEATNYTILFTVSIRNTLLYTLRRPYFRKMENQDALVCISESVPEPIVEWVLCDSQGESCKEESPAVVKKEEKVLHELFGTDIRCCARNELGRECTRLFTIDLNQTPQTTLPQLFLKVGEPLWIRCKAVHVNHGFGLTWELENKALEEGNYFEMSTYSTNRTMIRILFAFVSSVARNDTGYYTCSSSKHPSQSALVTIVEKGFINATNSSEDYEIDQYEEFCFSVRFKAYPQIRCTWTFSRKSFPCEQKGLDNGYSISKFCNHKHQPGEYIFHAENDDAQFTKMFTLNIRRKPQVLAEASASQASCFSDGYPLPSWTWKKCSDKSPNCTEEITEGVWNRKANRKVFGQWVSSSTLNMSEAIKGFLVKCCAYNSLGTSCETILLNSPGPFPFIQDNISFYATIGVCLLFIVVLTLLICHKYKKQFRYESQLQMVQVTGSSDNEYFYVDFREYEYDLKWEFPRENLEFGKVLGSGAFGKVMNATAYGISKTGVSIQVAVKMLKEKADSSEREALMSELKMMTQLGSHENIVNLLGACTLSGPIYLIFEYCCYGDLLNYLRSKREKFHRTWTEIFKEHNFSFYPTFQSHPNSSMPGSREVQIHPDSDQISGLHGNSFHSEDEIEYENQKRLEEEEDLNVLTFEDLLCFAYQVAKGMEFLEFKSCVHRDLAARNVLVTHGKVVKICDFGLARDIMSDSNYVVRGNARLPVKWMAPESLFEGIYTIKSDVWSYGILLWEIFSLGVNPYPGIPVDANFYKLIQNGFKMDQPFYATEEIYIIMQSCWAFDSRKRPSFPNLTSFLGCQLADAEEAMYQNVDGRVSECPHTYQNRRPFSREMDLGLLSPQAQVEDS
Dual 3',5'-cyclic-AMP and -GMP phosphodiesterase 11A (Homo sapiens), sequence (Q9HCR9 whole entry, looked up, canonical isoform): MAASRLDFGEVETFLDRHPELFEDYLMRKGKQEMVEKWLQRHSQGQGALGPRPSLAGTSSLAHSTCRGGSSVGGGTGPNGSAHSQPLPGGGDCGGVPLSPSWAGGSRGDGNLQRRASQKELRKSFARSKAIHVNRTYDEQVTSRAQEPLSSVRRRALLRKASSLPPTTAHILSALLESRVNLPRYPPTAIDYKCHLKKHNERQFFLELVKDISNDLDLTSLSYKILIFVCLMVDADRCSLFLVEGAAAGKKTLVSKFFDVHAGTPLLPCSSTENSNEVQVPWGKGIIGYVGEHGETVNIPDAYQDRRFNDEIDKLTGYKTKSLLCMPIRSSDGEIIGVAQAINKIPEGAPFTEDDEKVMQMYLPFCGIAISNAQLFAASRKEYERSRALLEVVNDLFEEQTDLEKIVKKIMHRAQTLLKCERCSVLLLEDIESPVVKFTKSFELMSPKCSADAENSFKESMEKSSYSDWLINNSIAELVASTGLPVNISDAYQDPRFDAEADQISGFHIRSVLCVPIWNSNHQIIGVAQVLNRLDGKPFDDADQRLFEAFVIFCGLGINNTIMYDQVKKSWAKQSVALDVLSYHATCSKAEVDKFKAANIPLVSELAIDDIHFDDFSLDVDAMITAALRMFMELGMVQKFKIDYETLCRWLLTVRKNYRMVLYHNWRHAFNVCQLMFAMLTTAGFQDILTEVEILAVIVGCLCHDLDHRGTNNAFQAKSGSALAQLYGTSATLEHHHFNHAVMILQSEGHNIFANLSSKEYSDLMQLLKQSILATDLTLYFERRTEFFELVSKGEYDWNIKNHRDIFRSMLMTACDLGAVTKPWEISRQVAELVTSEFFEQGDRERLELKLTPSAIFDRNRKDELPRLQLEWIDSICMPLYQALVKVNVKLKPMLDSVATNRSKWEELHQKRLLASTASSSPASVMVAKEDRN
RAF proto-oncogene serine/threonine-protein kinase (Homo sapiens), sequence (P04049 whole entry): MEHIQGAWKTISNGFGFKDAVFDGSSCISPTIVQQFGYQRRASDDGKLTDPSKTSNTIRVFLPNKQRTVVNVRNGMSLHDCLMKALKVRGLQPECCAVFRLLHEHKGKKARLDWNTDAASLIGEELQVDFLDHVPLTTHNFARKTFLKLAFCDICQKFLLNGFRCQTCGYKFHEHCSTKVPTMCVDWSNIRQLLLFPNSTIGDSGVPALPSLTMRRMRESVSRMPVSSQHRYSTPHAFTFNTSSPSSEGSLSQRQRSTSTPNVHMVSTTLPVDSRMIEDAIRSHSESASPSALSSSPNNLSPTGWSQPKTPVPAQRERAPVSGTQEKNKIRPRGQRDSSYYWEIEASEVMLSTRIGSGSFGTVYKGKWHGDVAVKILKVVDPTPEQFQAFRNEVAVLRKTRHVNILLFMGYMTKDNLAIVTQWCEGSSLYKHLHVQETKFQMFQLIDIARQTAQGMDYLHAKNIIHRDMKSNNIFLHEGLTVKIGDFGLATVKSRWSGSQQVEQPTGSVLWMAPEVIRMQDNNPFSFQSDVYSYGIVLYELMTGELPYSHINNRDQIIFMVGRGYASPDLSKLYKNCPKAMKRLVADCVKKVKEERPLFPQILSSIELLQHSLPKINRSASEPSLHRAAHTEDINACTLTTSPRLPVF
Plasminogen activator inhibitor 1 (Homo sapiens), sequence (P05121 whole entry): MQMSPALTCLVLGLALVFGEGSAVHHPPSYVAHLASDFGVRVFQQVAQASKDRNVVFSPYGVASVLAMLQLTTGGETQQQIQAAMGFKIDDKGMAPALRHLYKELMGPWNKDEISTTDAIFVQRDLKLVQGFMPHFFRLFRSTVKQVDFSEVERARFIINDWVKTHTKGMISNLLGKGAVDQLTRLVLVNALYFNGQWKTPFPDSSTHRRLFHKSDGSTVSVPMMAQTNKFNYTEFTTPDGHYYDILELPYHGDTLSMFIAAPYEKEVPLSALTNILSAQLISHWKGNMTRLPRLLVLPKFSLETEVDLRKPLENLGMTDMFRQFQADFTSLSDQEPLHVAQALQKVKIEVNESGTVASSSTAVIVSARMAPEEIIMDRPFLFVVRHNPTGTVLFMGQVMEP
Epidermal growth factor receptor (Homo sapiens), sequence (P00533 whole entry): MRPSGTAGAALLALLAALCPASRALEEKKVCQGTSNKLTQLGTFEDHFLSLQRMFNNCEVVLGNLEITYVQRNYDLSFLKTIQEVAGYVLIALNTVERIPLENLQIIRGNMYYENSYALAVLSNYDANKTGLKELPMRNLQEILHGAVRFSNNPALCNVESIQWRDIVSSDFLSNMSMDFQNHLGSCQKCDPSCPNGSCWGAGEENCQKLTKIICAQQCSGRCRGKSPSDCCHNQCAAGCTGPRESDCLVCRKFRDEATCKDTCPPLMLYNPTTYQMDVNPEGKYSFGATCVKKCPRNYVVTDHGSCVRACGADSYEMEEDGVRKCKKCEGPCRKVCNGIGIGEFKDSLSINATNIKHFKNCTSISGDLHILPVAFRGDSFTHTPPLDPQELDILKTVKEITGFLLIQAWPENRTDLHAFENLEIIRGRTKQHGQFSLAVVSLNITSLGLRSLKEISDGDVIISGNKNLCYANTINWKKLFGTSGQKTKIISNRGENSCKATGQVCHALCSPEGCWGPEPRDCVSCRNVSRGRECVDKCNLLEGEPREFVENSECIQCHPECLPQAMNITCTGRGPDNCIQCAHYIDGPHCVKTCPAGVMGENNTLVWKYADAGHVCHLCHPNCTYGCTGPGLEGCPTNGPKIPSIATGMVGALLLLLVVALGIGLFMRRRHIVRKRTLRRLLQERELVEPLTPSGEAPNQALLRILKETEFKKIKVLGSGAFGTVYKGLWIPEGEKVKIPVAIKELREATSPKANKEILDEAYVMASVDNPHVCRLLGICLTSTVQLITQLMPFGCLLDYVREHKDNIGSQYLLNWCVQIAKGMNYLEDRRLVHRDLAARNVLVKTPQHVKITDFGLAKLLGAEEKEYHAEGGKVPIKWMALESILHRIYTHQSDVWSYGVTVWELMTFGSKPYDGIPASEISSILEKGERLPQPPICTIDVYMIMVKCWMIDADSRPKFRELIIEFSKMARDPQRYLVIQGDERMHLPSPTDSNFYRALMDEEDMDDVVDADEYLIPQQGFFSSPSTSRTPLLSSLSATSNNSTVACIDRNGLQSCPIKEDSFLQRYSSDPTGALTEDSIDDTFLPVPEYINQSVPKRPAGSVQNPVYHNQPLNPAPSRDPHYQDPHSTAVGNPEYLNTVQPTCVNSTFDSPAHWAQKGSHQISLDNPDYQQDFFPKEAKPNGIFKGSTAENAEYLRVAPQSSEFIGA

Consider `CCN(CC)CCO/N=C(\c1ccc(SC)cc1)c1cccc2ccccc12.O=C(O)C(=O)O`, for which the Activity turned out to be 6.09% with MDA-MB-231 [1], 13.65% in the series with MDA-MB-231 [2], 0.9% with MDA-MB-231 [3] and 0.99% in the series with MDA-MB-231 [7]. In addition, in the series on HEK293, the pIC50 – broadly, −log10 of the IC50, conventionally taken in molar units – is 4.70. Besides, the selectivity ratio in series [4] is 50; in series [6], 2.5. In addition, the pEC50 (commonly the EC50 on a negative log10 scale, so that one unit is a factor of ten) in the series on MCF7 [5] was 5.12.

Regarding `CCN(CC)CCO/N=C(\c1ccc(SC)cc1)c1cccc2ccccc12`, the inhibition entry (in series [8]; in series [11]; in the series with MDA-MB-231 [17]; with MDA-MB-231 [22]; in the series on DLD-1) was “Active” in each case. Moreover, the outcome in the series with MDA-MB-231 [9], with MCF7 [15] and with MDA-MB-231 [18] was Active. Further, the inhibition entry in [10], in series [12], in series [13], in series [16], in [19] and in [20] was “inactive” in each case. The inhibition result in [21], in series [23] and in series [24] was “inactive” in each case. Moreover, the result with MCF7 [14] was inactive.
